In the library only some 4.1% were active in any assay of this set; here they are far more common.
FLuc act counter: affects firefly luciferase, flagging false hits in luciferase stimulation screens; P08659; AID 1027; ATPlite luciferase biochemical, luminescence, 10 min; 0 = ATP-free wells, 1 = DMSO control; 200,000 tested, under 10 active; activation factor at 10 µM;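 active = luciferase activation factor, scaled between plate controls, of at least 2 with compound at 10 µM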
Target sequence (P08659 whole entry, looked up): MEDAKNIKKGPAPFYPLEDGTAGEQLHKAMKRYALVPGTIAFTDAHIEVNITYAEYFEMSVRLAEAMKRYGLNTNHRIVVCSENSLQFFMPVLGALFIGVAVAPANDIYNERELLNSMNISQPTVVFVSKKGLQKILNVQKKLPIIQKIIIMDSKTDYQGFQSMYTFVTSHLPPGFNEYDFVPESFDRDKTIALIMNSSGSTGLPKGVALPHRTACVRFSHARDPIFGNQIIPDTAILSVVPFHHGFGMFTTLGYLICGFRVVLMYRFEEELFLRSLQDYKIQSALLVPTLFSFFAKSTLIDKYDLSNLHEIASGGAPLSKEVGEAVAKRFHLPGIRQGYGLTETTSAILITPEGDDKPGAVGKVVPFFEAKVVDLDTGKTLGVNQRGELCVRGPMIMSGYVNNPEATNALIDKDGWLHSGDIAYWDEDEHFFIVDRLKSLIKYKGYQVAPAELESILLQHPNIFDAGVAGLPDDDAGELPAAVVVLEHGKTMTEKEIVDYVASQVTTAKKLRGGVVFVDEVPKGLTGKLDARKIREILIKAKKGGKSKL
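System: Luciferase/luciferin detection reagent, cell-free biochemical luciferase assay | Medium: PBS buffer for ATP | Dosing: Test compounds dosed from 2 mM stocks in 100% DMSO | Timing: 10 min at ambient temperature | Signal: Luminescence measurement of luciferase light output | Evaluation: Luciferase activation, seen as luminescence increase over controls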
FLuc inhib CS: counter-screen for luciferase assay inhibitors: firefly luciferase inhibition | ATPLite firefly luciferase biochemical luminescence, 10 min | inhibition, % at 10 µM | AID 1006 | hit rate 1.5% among 200,000 | P08659;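 active = inhibition above about 50% when tested at 10 µM, limit read from the data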
APP 5'UTR act: APP 5'UTR luciferase reporter activation; SH-SY5Y APP 5'UTR luciferase reporter, luminescence; zero percent = DMSO vehicle wells; activation, % at 2 µM; hit rate 1% among 190,000; AID 1276;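 active = activation above a set limit, based on mean plus 3 SD of controls, cut at about 140% in these data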
STAT1 act: increases IFN-gamma driven STAT1 reporter signal; NIH 3T3 STAT1-luciferase reporter, luminescence; 100% = IFN-gamma alone, no compound; activation (% of control), % at 5.5 µM; hit rate 2.6% among 200,000; AID 932;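 active = activation above the screen-wide mean activation plus 3 SD, cut at about 130% in these data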;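 note: raw ratio to IFN-gamma control signal so 100% means no change and 0% no light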
NF-kB neuron act: raises NF-kB expression in human neuronal cells; hit rate 1.6% among 190,000; fold change at 12.5 µM; NF-kB reporter expression; stronger effect = higher value; AID 1239; in the data active = fold change above about 3.3
Numbers without * were called inactive; . = not tested or not shown.

SMILES	FLuc act counter	FLuc inhib CS	APP 5'UTR act	STAT1 act	NF-kB neuron act
COc1ccc(Cc2c(O)nc(SCC(=O)NC(C)(C)C)[nH]c2=O)cc1	1	-4	-6	108	1.2
O=C(CCc1nnc(-c2ccccc2)o1)NC1CCCCC1	1	-4	23	130*	1.9
Cc1cc(NC(=O)/C=C/c2ccccc2Cl)no1	1	-2	83	135*	2
O=C(NCCc1ccccc1)c1ccc2nccnc2c1	0.2	77*	75	81	1.1
O=c1c2ccccc2nc2c3ccccc3c(Cl)nn12	1	-1	-4	96	0.95
Cc1cc(Cl)c(S(=O)(=O)N2CCN(c3ccc(F)cc3)CC2)cc1OCC(=O)NC1CCCCC1	1.1	-7	-41	84	0.87
Cc1ccccc1C1=N/C(=C/c2cccs2)C(=O)O1	0.2	85*	8	98	1.5
Cc1cccn2c(CNC3CCCc4ccccc43)c(C(=O)N3CCCCC3)nc12 (stereo not drawn)	1	-2	-1	90	0.74
CC(OC(=O)c1nn(C(C)C)c(=O)c2ccccc12)C(=O)Nc1ncc(Cl)cc1Cl (stereo not drawn)	1.1	-15	-11	105	1.1
Nc1nc2nccc(-c3ccc(Cl)cc3)n2n1	0.5	51*	-1	121	1.6
COCCOC(=O)c1[nH]c2c(c1C)C(=O)C(C(=O)OC)C(C)C2 (stereo not drawn)	0.5	54*	9	117	2.1
Cc1ccc(C)c(Nc2nc(N)c3ccccc3n2)c1	0.3	66*	184*	124	1.1
CC(=O)N[C@@H](C)C(=O)OC(C)C(=O)Nc1cccc([N+](=O)[O-])c1 (stereo partly drawn)	1	2	-9	91	1.5
Cn1c(=O)c(Oc2ccc(F)cc2)c(O)c2ccccc21	1.1	-9	15	83	1
CCN(CC)c1ccc(C=C2C(=O)OC(c3ccccc3)OC2=O)cc1 (stereo not drawn)	1.1	-6	-6	104	1.1
NS(=O)(=O)c1cccc(NC(=O)COC(=O)CN2C(=O)C3CC=CCC3C2=O)c1 (stereo not drawn)	1	0	21	101	1.1
C#CCN1C(=O)S/C(=C\c2ccc(N3CCOCC3)cc2C)C1=O	0.8	17	74	132*	1.6
COC(=O)c1ccc(Oc2cc(C)nc(-n3nc(C)cc3C)n2)cc1	1.1	-9	-94	96	3.9*
CCN(Cc1ccccc1)c1ccc(/C=N/N2CCOCC2)cc1	1	2	-14	113	1.6
NC(=O)CSc1nc(C2CC2)nc2sc3c(c12)CCCC3	0.5	52*	140*	150*	3.8*
O=C(Nc1ccc2c(c1)nc1n2CCSC1)c1ccccc1	0.2	80*	120	116	3.3*
Cc1cccc(N=c2c([N+](=O)[O-])nn(-c3ccc(Cl)cc3)n2O)c1	1.1	-9	21	104	1.5
CC(NC(=O)/C=C/c1ccco1)c1nc2ccccc2n1Cc1ccccc1F (stereo not drawn)	1	-1	-3	99	1.1
Cc1nc2ccccn2c1C(=O)/C=C/c1ccc(F)cc1	0.8	20	17	129*	3.4*
CN(C)C(=O)CSc1cccc2cccnc12	1.1	-6	-11	105	5.1*
SMILES	FLuc act counter	FLuc inhib CS	APP 5'UTR act	STAT1 act	NF-kB neuron act
CCOc1ccc(-c2nnc(N)s2)cc1	0.4	58*	38	113	2
O=C(Nc1cnn(C23CC4CC(CC(C4)C2)C3)c1)c1cnn2cccnc12	0.3	67*	84	122	3
CCOC(=O)C1CCN(CC(=O)Nc2cc(S(=O)(=O)N3CCOCC3)ccc2C)CC1	1	-2	-2	84	1.1
COC(=O)c1cc(NC(=O)/C=C/c2ccccc2)ccc1O	0.9	12	56	133*	2
O=c1c(Cc2ccccc2)c(O)ccn1Cc1ccco1	1	-4	5	97	0.91
Cc1ccc(C)c(S(=O)(=O)N2CCN(c3ncccn3)CC2)c1	1	-1	-9	82	4.8*
O=C1CC(C(=O)Nc2ncccn2)C(c2ccccc2)O1 (stereo not drawn)	1	3	-2	105	1.1
Nc1nnc(-c2cc3ccccc3oc2=O)s1	0.8	16	20	131*	1.9
N#CC1=C(N)Oc2cc(O)ccc2C1c1cccnc1 (stereo not drawn)	1	-4	12	98	1.1
O=C(NN=C1CCCCCCC1)c1ccc2ccccc2n1	1	5	16	110	1.3
CCCCC(=O)Nc1ccc(C(=O)NNC(=O)c2ccc(C)c(Br)c2)cc1	1	-2	-19	95	1.2
CCOc1ccc(/C=N/O)cc1	1	0	-13	104	1.2

Screens: PubChem BioAssay, several laboratories
